Experimental data as given in ChEMBL document CHEMBL1144107, “Novel and known constituents from Buddleja species and their activity against leukocyte eicosanoid generation” (J Nat Prod, 1999).
pIC50: −log10 of the molar value.

Experiments:
Rattus norvegicus = species on record: Rattus norvegicus; test: Inhibition of cyclooxygenase in Wistar rat peritoneal leukocytes at 50 ug/mL; assay type: cell-based
Summary of the method: (§1)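 Peritoneal leukocytes (~85% PMNs) came from male Wistar rats (200-300 g) 16-20 h after ip 6% oyster glycogen and were used at 2.5 × 10^6 cells/mL in complete HBSS. The COX readout was supernatant TXB2 by radioimmunoassay (3H-TXB2 tracer, rabbit antiserum, 4 °C, 18 h).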

[1] = molecular target: T1, Polyunsaturated fatty acid 5-lipoxygenase (Rattus norvegicus) (UniProt P12527); test: Inhibition of 5-lipoxygenase in Wistar rat peritoneal leukocytes at 50 ug/mL; assay type: cell-based
T1 sequence (whole entry): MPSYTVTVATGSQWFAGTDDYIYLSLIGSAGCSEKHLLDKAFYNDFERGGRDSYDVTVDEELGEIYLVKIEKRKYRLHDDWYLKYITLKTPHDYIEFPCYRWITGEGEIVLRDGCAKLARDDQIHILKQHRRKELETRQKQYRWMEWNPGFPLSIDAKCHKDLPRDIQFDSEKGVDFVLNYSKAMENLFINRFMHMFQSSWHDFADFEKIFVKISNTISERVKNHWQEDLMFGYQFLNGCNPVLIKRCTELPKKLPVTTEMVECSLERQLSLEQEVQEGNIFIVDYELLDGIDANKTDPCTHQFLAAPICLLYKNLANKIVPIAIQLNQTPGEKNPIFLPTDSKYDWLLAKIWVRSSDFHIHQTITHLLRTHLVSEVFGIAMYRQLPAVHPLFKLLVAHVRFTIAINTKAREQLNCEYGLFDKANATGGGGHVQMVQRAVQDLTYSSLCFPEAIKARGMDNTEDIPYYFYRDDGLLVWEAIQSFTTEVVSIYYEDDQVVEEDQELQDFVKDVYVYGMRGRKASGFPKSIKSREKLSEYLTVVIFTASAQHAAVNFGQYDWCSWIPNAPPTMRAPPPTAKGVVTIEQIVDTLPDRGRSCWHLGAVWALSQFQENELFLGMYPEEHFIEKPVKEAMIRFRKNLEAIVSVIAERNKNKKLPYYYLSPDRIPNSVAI
Summary of the method: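 Leukocytes (~85% PMNs) were elicited in male Wistar rats (200-300 g) with ip 6% oyster glycogen and harvested 16-20 h later. Cells at 2.5 × 10^6/mL in complete HBSS were tested in triplicate, preincubated with the sample (in DMSO, or CHCl3 evaporated) for 10 min at 37 °C, then given A23187 for 10 min. Supernatant LTB4 was measured by RIA (3H-LTB4 tracer, rabbit antiserum, 18 h, 4 °C).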

[2] = Inhibition of cyclooxygenase in Wistar rat peritoneal leukocytes; assay type: cell-based; summary of the method: as §1
[3] = molecular target: T2, Polyunsaturated fatty acid 5-lipoxygenase (Rattus norvegicus, UniProt P12527); test: Inhibition of 5-lipoxygenase in Wistar rat peritoneal leukocytes; assay type: cell-based
T2 sequence (P12527 whole entry): T1 sequence (whole entry)
Summary of the method: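 Male Wistar rat peritoneal leukocytes (~85% PMNs) elicited by ip 6% oyster glycogen, harvested 16-20 h later, and resuspended at 2.5 × 10^6 cells/mL in HBSS with 1.26 mM Ca2+ and 0.9 mM Mg2+. Triplicates were preincubated 10 min at 37 °C with the test agent, then stimulated 10 min with calcium ionophore A23187. Supernatant LTB4 was measured by radioimmunoassay using a 3H-LTB4 tracer and rabbit antiserum (4 °C, 18 h).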

[4] = Cell viability of Wistar rat peritoneal leukocytes by trypan blue exclusion method; assay type: cell-based, Leukocyte; conditions: read-out: Activity

## O=C(/C=C/c1ccc(O)c(O)c1)O[C@H]1[C@H](O)[C@@H](O)[C@H](OCCc2ccc(O)c(O)c2)O[C@@H]1CO
Rattus norvegicus
  inhibition: 0%
[1]
  inhibition: 0%

## C=C1CC/C=C(\C)C(=O)[C@H](OC(C)=O)[C@@H]2[C@@H]1CC2(C)C [BUDDLEDIN A]
Rattus norvegicus
  inhibition: 89.3%
[1]
  inhibition: 98%
[2]
  pIC50: 4.86
[3]
  pIC50: 4.30

## C=C1CC/C=C(\C)C(=O)[C@H](O)[C@@H]2[C@@H]1CC2(C)C [BUDDLEDIN B]
Rattus norvegicus
  inhibition: 47.9%
[1]
  inhibition: 49.3%
[2]
  pIC50: < 3.70
[3]
  pIC50: < 3.70

## CC(/C=C/C=C(\C)C(=O)O)=C\C=C\C=C(C)\C=C\C=C(/C)C(=O)O[C@H]1O[C@H](CO[C@@H]2O[C@H](CO)[C@@H](O)[C@H](O)[C@H]2O)[C@@H](O)[C@H](O)[C@H]1O [CROCETIN MONOGENTIBIOSYL ESTER]
Rattus norvegicus
  inhibition: 85.1%
[1]
  inhibition: 0%
[2]
  pIC50: 4.55

## CCC(OC)(c1cccc(OCc2ccc3ccccc3c2)c1)c1nccs1 (centres undefined)
Rattus norvegicus
  inhibition: 0%
[1]
  inhibition: 100%

## O=C(O)c1ccc(OCCn2ccnc2)cc1
Rattus norvegicus
  inhibition: 89.6%
[1]
  inhibition: 0%

## COC(CO[C@@H]1O[C@H](CO)[C@@H](OC(=O)/C=C/c2ccc(O)c(O)c2)[C@H](O[C@@H]2O[C@@H](C)[C@H](O)[C@@H](O)[C@H]2O)[C@H]1O)c1ccc(O)c(O)c1 (some centres undefined)
Rattus norvegicus
  inhibition: 0%
[1]
  inhibition: 0%

## COc1ccc(-c2cc(=O)c3c(O)cc(O)cc3o2)cc1 [ACACETIN]
Rattus norvegicus
  inhibition: 69.5%
[1]
  inhibition: 77.6%
[2]
  pIC50: 4.11
[3]
  pIC50: 3.91

## CCn1c(=O)ccc2cc(COc3cc(F)cc(C4(OC)CCOCC4)c3)ccc21
Rattus norvegicus
  inhibition: 47.8%
[1]
  inhibition: 100%

## C=C1CCC[C@H](C)C(=O)[C@H](OC(C)=O)[C@@H]2[C@@H]1CC2(C)C
Rattus norvegicus
  inhibition: 0%
[1]
  inhibition: 0%

## COc1ccc2c(c1)c(CC(=O)O)c(C)n2C(=O)c1ccc(Cl)cc1
Rattus norvegicus
  inhibition: 100%
[1]
  inhibition: 0%

## C[C@@H]1O[C@@H](O[C@@H]2[C@@H](O)[C@H](OCCc3ccc(O)c(O)c3)O[C@H](CO)[C@H]2OC(=O)/C=C/c2ccc(O)c(O)c2)[C@H](O)[C@H](O)[C@H]1O
Rattus norvegicus
  inhibition: 0%
[1]
  inhibition: 0%

## C/C1=C\CC(C)(C)/C=C/C(=O)/C(C)=C/CC1
Rattus norvegicus
  inhibition: 0%
[1]
  inhibition: 0%

## Cc1cc(-c2ccc(/N=N/c3c(S(=O)(=O)O)cc4cc(S(=O)(=O)O)cc(N)c4c3O)c(C)c2)ccc1/N=N/c1c(S(=O)(=O)O)cc2cc(S(=O)(=O)O)cc(N)c2c1O [TRYPAN BLUE]
[4]
  viability: 95%

## C[C@H]1O[C@H](O[C@@H]2[C@@H](O)[C@H](OCCc3ccc(O)c(O)c3)O[C@H](CO[C@H]3OCC(O)(CO)[C@@H]3O)[C@H]2OC(=O)/C=C/c2ccc(O)c(O)c2)[C@@H](O)[C@@H](O)[C@@H]1O (some centres undefined)
Rattus norvegicus
  inhibition: 0%
[1]
  inhibition: 0%

## C[C@H]1O[C@H](O[C@@H]2[C@@H](O)[C@H](OCCc3ccc(O)c(O)c3)O[C@H](CO[C@H]3O[C@@H](CO)[C@H](O)[C@@H](O)[C@@H]3O)[C@H]2OC(=O)/C=C/c2ccc(O)c(O)c2)[C@@H](O)[C@@H](O)[C@@H]1O
Rattus norvegicus
  inhibition: 0%
[1]
  inhibition: 0%

## C=C1CC/C=C(\C)C(=O)C[C@@H]2[C@@H]1CC2(C)C [BUDDLEDIN C]
Rattus norvegicus
  inhibition: 9.5%
[1]
  inhibition: 16.4%
[2]
  pIC50: < 3.70
[3]
  pIC50: < 3.70

## C[C@@H]1O[C@@H](O[C@@H]2[C@@H](O)[C@H](OCCc3ccc(O)c(O)c3)O[C@H](CO[C@@H]3OC[C@H](O)[C@H](O)[C@H]3O)[C@H]2OC(=O)/C=C/c2ccc(O)c(O)c2)[C@H](O)[C@H](O)[C@H]1O
Rattus norvegicus
  inhibition: 0%
[1]
  inhibition: 0%
